Legend:
Mouse [1] = assay: concentration in plasma after dosing; settings: 0.25 h; dosed: 2-Hydroxy-4-methoxybenzophenone; 500 mg/kg; oral; Male; B6C3F1
Mouse [2] = assay: concentration in plasma after dosing; settings: 2 h; dosed: 2-Hydroxy-4-methoxybenzophenone; 250 mg/kg; oral; Male; B6C3F1
Rat [3] = assay: concentration in plasma after dosing; settings: dosed: 2-Hydroxy-4-methoxybenzophenone, 500 mg/kg, oral, Male, F344
Mouse [4] = assay: concentration in plasma after dosing; settings: 0.25 h; dosed: 2-Hydroxy-4-methoxybenzophenone; 500 mg/kg; oral; Male; B6C3F1; remark: listed apart in the source
Mouse [5] = assay: concentration in plasma after dosing; settings: 3 h; dosed: 2-Hydroxy-4-methoxybenzophenone; 250 mg/kg; oral; Female; B6C3F1
Mouse [6] = assay: concentration in plasma after dosing; settings: 2 h; dosed: 2-Hydroxy-4-methoxybenzophenone; 50 mg/kg; iv; Female; B6C3F1
Rat [7] = assay: concentration in brain after dosing; settings: 1.5 h; dosed: alpha-Thujone; 25 mg/kg; oral; Male; Harlan Sprague Dawley
Rat [8] = assay: concentration in plasma after dosing; settings: 12 h; dosed: alpha-Thujone; 50 mg/kg; oral; Female; Harlan Sprague Dawley
Rat [9] = assay: concentration in plasma after dosing; settings: 5 min; dosed: alpha-Thujone; 50 mg/kg; oral; Female; Harlan Sprague Dawley
Rat [10] = assay: concentration in plasma after dosing; settings: 1.5 h; dosed: alpha-Thujone; 50 mg/kg; oral; Male; Harlan Sprague Dawley
Rat [11] = assay: concentration in liver after dosing; settings: 3 h; dosed: Perfluorohexane-1-sulphonic acid – potassium salt; 16 mg/kg; oral; Female; F344
Rat [12] = assay: concentration in liver after dosing; settings: 1200 h; dosed: Perfluorohexane-1-sulphonic acid – potassium salt; 16 mg/kg; oral; Male; Harlan Sprague Dawley
Rat [13] = assay: concentration in brain after dosing; settings: 3 h; dosed: Perfluorohexane-1-sulphonic acid – potassium salt; 16 mg/kg; oral; Female; F344
Rat [14] = assay: concentration in liver after dosing; settings: 24 h; dosed: Perfluorohexane-1-sulphonic acid – potassium salt; 16 mg/kg; oral; Female; F344
Rat [15] = assay: concentration in liver after dosing; settings: 96 h; dosed: Perfluorohexane-1-sulphonic acid – potassium salt; 16 mg/kg; oral; Female; Harlan Sprague Dawley
Rat [16] = assay: concentration in kidney after dosing; settings: 24 h; dosed: Perfluorohexane-1-sulphonic acid – potassium salt; 16 mg/kg; oral; Female; Harlan Sprague Dawley
Rat [17] = assay: concentration in kidney after dosing; settings: dosed: Perfluorohexane-1-sulphonic acid – potassium salt, 16 mg/kg, oral
Rat [18] = assay: concentration in plasma after dosing; settings: 0.25 h; dosed: Pyridine; 10 mg/kg; iv; Male; F344
Rat [19] = assay: concentration in plasma after dosing; settings: dosed: Pyridine, 5 mg/kg, oral, Male, F344
Rat [20] = assay: concentration in plasma after dosing; settings: 10 min; dosed: Pyridine; 10 mg/kg; oral; Male; F344
Rat [21] = assay: concentration in plasma after dosing; settings: dosed: Methyleugenol, 37 mg/kg, iv, Female, F344
Rat [22] = assay: concentration in plasma after dosing; settings: dosed: Methyleugenol, 37 mg/kg, oral, Male, F344/N
Rat [23] = assay: concentration in plasma after dosing; settings: dosed: Methyleugenol, 37 mg/kg, iv, Male, F344
Rat [24] = assay: concentration in plasma after dosing; settings: 2 min; dosed: Methyleugenol; 37 mg/kg; iv; Female; F344
Mouse [25] = assay: concentration in plasma after dosing; settings: dosed: 2,4-Dichlorophenoxyacetic acid, 1.0 mg/kg, oral, Male, B6C3F1
Hamster = assay: concentration in plasma after dosing; settings: dosed: 2,4-Dichlorophenoxyacetic acid, 8.0 mg/kg, oral, Male, Syrian Golden
In short: (§1)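 Points were largely digitised from plot screenshots with WebPlotDigitizer or otherwise copied from tables, and they remain in the units each source reported. They come from published in vivo toxicokinetic studies and two structured collections. Sampling and analytical methods follow each source and were often not reported.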

Rat [26] = assay: concentration in plasma after dosing; settings: 10 min; dosed: 2,4-Dichlorophenoxyacetic acid; 2.0 mg/kg; iv; Male; Sprague-Dawley
human = assay: concentration in blood after dosing; settings: dosed: trichloroethylene, 100 ppm, inhalation, duration: 6 hr, male
In short: as §1

Rat [27] = assay: concentration in plasma after dosing; settings: 0.25 h; dosed: Primidone; 30 mg/kg; oral; Female; F344
Rat [28] = assay: concentration in plasma after dosing; settings: 0.25 h; dosed: Primidone; 80 mg/kg; oral; Female; Harlan Sprague-Dawley

O=C(c1ccccc1)c1ccc(O)cc1O [2,4-Dihydroxybenzophenone]
Settings	concentration in plasma [ng/mL]
Mouse [1]	1980
Mouse [2]	266
Mouse [4]	2740
Mouse [5]	133
Mouse [6]	39.7

Rat [3]
Settings	concentration in plasma [ng/mL]
10 h	107
10 min	78.6

CC(C)[C@]12CC(=O)[C@H](C)[C@H]1C2 [alpha-Thujone]
Settings	concentration in brain [ng/g]	concentration in plasma [ng/mL]
Rat [7]	592	–
Rat [8]	–	18.3
Rat [9]	–	112
Rat [10]	–	360

O=S(=O)([O-])C(F)(F)C(F)(F)C(F)(F)C(F)(F)C(F)(F)C(F)(F)F.[K+] [Perfluorohexane-1-sulphonic acid – potassium salt]
Settings	concentration in brain [ng/g]	concentration in kidney [ng/g]	concentration in liver [ng/g]
Rat [11]	–	–	63900
Rat [12]	–	–	10900
Rat [13]	1600	–	–
Rat [14]	–	–	53400
Rat [15]	–	–	10200
Rat [16]	–	22700	–

concentration in kidney [ng/g], Rat [17]
Settings	3 h	6 h	12 h	24 h	48 h	96 h	192 h	528 h	1200 h
Female, F344	29100	37500	41400	38500	–	–	16300	12700	–
Female, Harlan Sprague Dawley	29000	39200	26200	17200	7840	5860	2010	–	–
Male, Harlan Sprague Dawley	–	–	–	–	–	–	–	–	5590

c1ccncc1 [Pyridine]
Settings	concentration in plasma [ng/mL]
Rat [18]	4510
Rat [20]	4950

Rat [19]
Settings	concentration in plasma [ng/mL]
1 h	2530
8 h	1390

C=CCc1ccc(OC)c(OC)c1 [Methyleugenol]
Settings	concentration in plasma [ng/mL]
Rat [21], 0.25 h	9200
Rat [21], 1.5 h	738
Rat [22], 2 h	32
Rat [22], 10 min	268
Rat [23], 0.5 h	3440
Rat [23], 0.75 h	3090

Settings	concentration in plasma [ng/mL]
Rat [24]	47500

O=C(O)COc1ccc(Cl)cc1Cl [2,4-Dichlorophenoxyacetic acid]
concentration in plasma [ng/mL]
Settings	0.25 h	0.5 h	1 h	2 h	2.5 min	3 h	5 min	6 h	8 h	10 min
Hamster	4060	1230	1030	511	2380	–	9420	–	–	–
Mouse [25]	3930	3060	–	1790	–	990	3890	324	161	4270

Settings	concentration in plasma [ng/mL]
Rat [26]	13200

OCC(Cl)(Cl)Cl [trichloroethanol]
human
Settings	concentration in blood [ng/mL]
0 h	4780
18 h	1170
24 h	3430
42 h	2780
48 h	6470
66 h	5220
72 h	10800
90 h	7860

CCC1(c2ccccc2)C(=O)NCNC1=O [Primidone]
Settings	concentration in plasma [ng/mL]
Rat [27]	12300
Rat [28]	12500

Reference: EPA's CvTdb concentration-time database
